In ChEMBL document CHEMBL1139262, “Design, synthesis, and evaluation of 5-sulfamoyl benzimidazole derivatives as novel angiotensin II receptor antagonists” (Bioorg Med Chem, 2008):

Assays:
[1] = test system: Rattus norvegicus; assay: Antihypertensive effect in desoxycortisone acetate-induced hypertensive rat assessed as maximum decrease in mean arterial blood pressure at 5 mg/kg, ip after 6 hrs; assay type: functional, Artery; settings: route intraperitoneal
Summary of the method: (§1)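 Hypertension induced by uninephrectomy plus DOCA 40 mg kg−1 sc twice weekly for up to six weeks, with 1.0% NaCl and 0.2% KCl in drinking water; sham rats got tap water. Compound given ip, and mean arterial blood pressure measured 6 h after dosing. Activity expressed as fall in MABP.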

[2] = target: T1, Type-1 angiotensin II receptor A (Rattus norvegicus, UniProt P25095); assay: (§2) Antagonist activity at AT1 receptor in rat aortic rings; assay type: functional; settings: read-out: pA2 (converted)
T1 sequence (P25095 whole entry): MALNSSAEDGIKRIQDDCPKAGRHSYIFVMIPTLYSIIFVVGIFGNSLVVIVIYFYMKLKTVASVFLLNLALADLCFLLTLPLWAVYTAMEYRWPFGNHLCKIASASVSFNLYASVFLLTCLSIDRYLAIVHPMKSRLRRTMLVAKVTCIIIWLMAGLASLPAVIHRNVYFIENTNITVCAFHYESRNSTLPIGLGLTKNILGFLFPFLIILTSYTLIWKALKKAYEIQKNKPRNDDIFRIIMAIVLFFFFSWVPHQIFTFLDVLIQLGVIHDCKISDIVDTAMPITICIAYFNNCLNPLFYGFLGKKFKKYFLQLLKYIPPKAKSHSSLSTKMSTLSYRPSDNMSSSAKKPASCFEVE
Summary of the method: (§3)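 Isolated rat aortic ring in 10 ml bath of Krebs–Henseleit at 37 °C, pH 7.4, oxygenated, under 1 g tension. Ang II cumulative curve in 0.5-log steps (1 × 10−10 to 1 × 10−5), repeated after 15 min antagonist exposure at 1, 3 or 10 nmol. Response taken as % of maximal Ang II tension.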

[3] = target: T2, Type-1 angiotensin II receptor A (Rattus norvegicus) (UniProt P25095); assay: as §2; assay type: functional; summary of the method: as §3
T2 sequence (whole entry): T1 sequence (P25095 whole entry)

[4] = test system: Rattus norvegicus; assay: Antihypertensive effect in desoxycortisone acetate-induced hypertensive rat assessed as maximum decrease in mean arterial blood pressure at 3 mg/kg, ip after 6 hrs; assay type: functional, Artery; settings: route intraperitoneal; summary of the method: as §1

Kb [2] [nM]	pA10 [3]	SMILES	Activity [1] [mmHg]	Activity [4] [mmHg]
79.4	6.2	CCCCc1nc2cc(S(=O)(=O)NCC)ccc2n1Cc1ccc(-c2ccccc2C(=O)O)cc1	–	49.9
200	6.1	CCCCc1nc2cc(S(N)(=O)=O)ccc2n1Cc1ccc(-c2ccccc2C(=O)O)cc1	–	51.4
12.6	5.7	CCCCc1nc2cc(S(=O)(=O)NC3CCCCC3)ccc2n1Cc1ccc(-c2ccccc2C(=O)O)cc1	–	64.4
126	6.3	CCCCc1nc2cc(S(=O)(=O)NC)ccc2n1Cc1ccc(-c2ccccc2C(=O)O)cc1	–	52.5
63.1	6.3	CCCCc1nc2cc(S(=O)(=O)NC(C)C)ccc2n1Cc1ccc(-c2ccccc2C(=O)O)cc1	–	51.7

Second part, the molecule before the results:

SMILES	Kb [2] [nM]	pA10 [3]	Activity [1] [mmHg]	Activity [4] [mmHg]
CCOc1nc2cccc(C(=O)O)c2n1Cc1ccc(-c2ccccc2-c2nnn[nH]2)cc1	3.16	6.7	56.2	–
CCCCc1nc2ccccc2n1Cc1ccc(-c2ccccc2C(=O)O)cc1	3.16	6.7	–	–
CCCCc1nc2cc(S(=O)(=O)NCCC)ccc2n1Cc1ccc(-c2ccccc2C(=O)O)cc1	79.4	6.4	–	50.2
CCCCc1nc2cc(S(=O)(=O)O)ccc2n1Cc1ccc(-c2ccccc2C(=O)O)cc1	251	5.8	–	44.7
CCCCNS(=O)(=O)c1ccc2c(c1)nc(CCCC)n2Cc1ccc(-c2ccccc2C(=O)O)cc1	100	6.2	–	47.6
CCCCc1nc(Cl)c(CO)n1Cc1ccc(-c2ccccc2-c2nnn[nH]2)cc1 [LOSARTAN]	–	7.1	58.3	–
CCCCc1nc2cc(S(=O)(=O)NC(C)(C)C)ccc2n1Cc1ccc(-c2ccccc2C(=O)O)cc1	3.98	5.4	–	62.4
